High-throughput results from PubChem BioAssay.
EP2 modulator = EP2 receptor (human) modulation; EP2-expressing cells, cAMP HTRF FRET, PGE2 co-stimulation; induction, % at 25 µM; 0.83% of 260,000 active; AID 940;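 active = compounds whose cAMP rise, as percent of the full-agonist control response, exceeds 60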;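 also: rat C6 glioma line stably carrying human EP2 under a CMV promoter; the protocol text gives 20 µM as final concentration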
Target sequence (P43116 whole entry, looked up): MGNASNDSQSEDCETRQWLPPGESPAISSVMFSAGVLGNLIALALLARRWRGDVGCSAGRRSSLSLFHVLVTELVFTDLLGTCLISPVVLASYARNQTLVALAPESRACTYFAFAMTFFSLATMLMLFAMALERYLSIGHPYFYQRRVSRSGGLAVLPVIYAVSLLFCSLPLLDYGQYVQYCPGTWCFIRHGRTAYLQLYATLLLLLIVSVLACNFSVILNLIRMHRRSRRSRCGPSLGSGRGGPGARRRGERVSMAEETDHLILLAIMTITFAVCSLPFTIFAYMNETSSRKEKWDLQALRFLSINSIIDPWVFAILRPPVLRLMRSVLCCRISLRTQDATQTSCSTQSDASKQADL
GPR7 antagonist = antagonists of human GPR7 (neuropeptides B/W receptor 1). GPR7-expressing cells, fluorescence antagonist assay. inhibition, % at 4.4 µM. 1.1% of 290,000 active; in the data active = inhibition above about 16%, passing the limit was not always enough;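 also: cells stimulated with the agonist NPW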
Target sequence (P48145 whole entry, looked up): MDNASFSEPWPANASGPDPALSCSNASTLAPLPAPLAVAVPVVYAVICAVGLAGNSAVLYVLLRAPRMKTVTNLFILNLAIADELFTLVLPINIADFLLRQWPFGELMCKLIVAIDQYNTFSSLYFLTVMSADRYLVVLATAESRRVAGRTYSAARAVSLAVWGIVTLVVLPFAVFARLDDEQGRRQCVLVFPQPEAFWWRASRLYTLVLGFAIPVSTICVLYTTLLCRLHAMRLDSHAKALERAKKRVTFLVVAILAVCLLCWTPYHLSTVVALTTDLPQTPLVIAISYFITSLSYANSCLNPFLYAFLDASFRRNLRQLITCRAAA
OX1R antag-1 = blocks the human orexin 1 receptor. O43613. CHO/OX1R cells, Fluo-8 calcium fluorescence, orexin A. inhibition, % at 5 µM. 0.43% of 330,000 active;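 active = inhibition above its plate's threshold, mean inhibition of all tested compounds on the plate plus 3 SD, cut at about 37% in these data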
CHO parental Ca = counter-screen for OX1R antagonists: effect in parental CHO cells; parental CHO-K1, ATP-induced calcium, Fluo-8 fluorescence; inhibition, % at 5.6 µM; 0.63% of 330,000 active;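 active = inhibition above that plate's mean sample inhibition plus 3 SD, cut at about 26% in these data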
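Material: Parental CHO cells | Reagent: ATP | Compound dosing: Single nominal dose of 5.6 µM per compound | Detection: Intracellular calcium via Fluo-8 no-wash fluorescent dye | Read-out: % inhibition of ATP-induced calcium mobilization | Benchmarks: Low control ATP plus DMSO, high control DMSO only | Replicates: Singlicate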
OX1R antag-2 = antagonists of human orexin 1 receptor (OX1R); AID 485270; O43613; inhibition, % at 6.6 µM; OX1R-expressing cells, FRET antagonist read-out; 1.8% of 330,000 active; in the data active = inhibition mostly above about 38%, no sharp cut-off; inactive = mostly below about 40%
EP2 antag = inhibitors of human EP2 prostaglandin E2 receptor; P43116; C6 glioma cells expressing human EP2, cAMP TR-FRET; cells stimulated with saturating PGE2; inhibition, % at 25 µM; 0.52% of 260,000 active; AID 1422;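 active = percent inhibition above 40 after rounding to a whole number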;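 also: rat C6 glioma host cells with rolipram phosphodiesterase inhibitor present; the protocol text gives 20 µM as final concentration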
Large screens that a line does not name were inactive; ! = not confirmed by another sample. Rows were chosen to be rich in hits. Some 3.7% of all compounds tested hit in one or more screens of this group.

O=C(NCC1CCCO1)/C(=C/c1ccccc1F)NC(=O)c1ccccc1 (centres undefined)	none (no result: EP2 modulator, EP2 antag)
O=C1c2ccccc2S(=O)(=O)N1Cc1cccc(S(=O)(=O)N2CCOCC2)c1	none
CN(C)Cc1ccccc1Sc1ccccc1Br	none
CCCCn1c(=O)nc2n(-c3ccccc3C)c3ccccc3cc-2c1=O	none
CC(C)Cn1cnc2c1c(=O)n(C)c(=O)n2C	none
Cc1ccc(SCC(=O)Nc2cc(S(=O)(=O)N3CCCCC3)ccc2C)cc1	none (no result: EP2 modulator, GPR7 antagonist, EP2 antag)
CN(C)c1ccc(NC(=O)Nc2ccc3snnc3c2)cc1	none
OC(CN1CCC2(CC1)CC(O)c1ccccc1O2)c1ccc(Cl)c(Cl)c1 (centres undefined)	none (no result: GPR7 antagonist, OX1R antag-1, CHO parental Ca, OX1R antag-2)
CCOC(=O)C1=C(COCCN)NC(C)=C(C(=O)OC)C1c1ccccc1Cl (centres undefined)	none (no result: GPR7 antagonist)
O=C(Nc1ccc(Br)cc1)NC1CCCCCCC1	CHO parental Ca 40.1 (no result: EP2 modulator, EP2 antag)
CCOC(=O)c1c(-c2ccc(OC)cc2)csc1NC(=O)CNCc1ccco1	OX1R antag-2 46
O=C1c2ccccc2-c2ccc(C(=O)N3CCOCC3)cc21	OX1R antag-2 60
CCOC(=O)c1c(NC(=O)CNCCO)sc(C)c1C	none
CC1CC2(C)Oc3ccccc3CC2C(C)C1CNCCCN(C)C (centres undefined)	GPR7 antagonist 43.8
O=C(Cn1c(-c2cccs2)cc2cccnc21)NCc1ccncc1	none (no result: GPR7 antagonist, OX1R antag-1, CHO parental Ca, OX1R antag-2)
COCCn1c(SCC#N)nnc1-c1ccc(OC)cc1	EP2 antag 123
CCOC(=O)c1c(-c2ccc(C)cc2)csc1NC(=O)CC	EP2 modulator 78 (no result: GPR7 antagonist, OX1R antag-1, CHO parental Ca, OX1R antag-2)
COc1ccc(COc2ccccc2C(=O)NCc2ccccc2)cc1F	CHO parental Ca 34.3
COc1cc(/C=C2/SC(=O)NC2=O)ccc1Oc1ccc([N+](=O)[O-])cc1[N+](=O)[O-]	OX1R antag-2 47
COc1ccccc1C(=O)NCCn1cc(SCC(=O)Nc2cc(C)on2)c2ccccc21	OX1R antag-2 42
COc1cccc(OC)c1C(=O)NC(=S)Nc1cc(-c2nc3ccccc3[nH]2)ccc1Cl	OX1R antag-2 74
O=C(Nc1ccccc1-c1nc2ccccc2s1)c1ccco1	none
O=C(COC(=O)c1cc(S(=O)(=O)N2CCOCC2)ccc1F)NC1CCCCC1	none (no result: EP2 modulator, GPR7 antagonist, EP2 antag)
Cn1c(=O)c(N)c2c3c(c(Br)ccc31)C(=O)c1ccccc1-2	none
O=C(/C(=C/c1ccc(Cl)cc1)c1nc2ccccc2[nH]1)c1cccs1	GPR7 antagonist 24.9
COc1ccc(-n2c(Cc3ccccc3)nnc2SCC(=O)NCc2ccco2)cc1	none (no result: GPR7 antagonist, OX1R antag-1, CHO parental Ca, OX1R antag-2)
COc1ccc(CC(=O)NCC(=O)N/N=C/c2c[nH]c3ccccc23)cc1	none (no result: EP2 modulator, EP2 antag)
CCCc1nnc(SCC(=O)Nc2ccc3c(c2)OCCO3)n1CCOC	none (no result: EP2 modulator, EP2 antag)
Cn1ccnc1C(O)c1ccccc1 (centres undefined)	none
CC(C)c1ccc(S(=O)(=O)Nc2ccc(SC(F)F)cc2)cc1	CHO parental Ca 42
CC(Oc1ccc(Br)cc1)C(=O)Nc1nc(-c2ccccn2)cs1 (centres undefined)	CHO parental Ca 35 (no result: EP2 modulator, EP2 antag)
CCN(CC)c1ccc(C(=O)NNC(=O)c2cccn2C)cc1	none (no result: EP2 modulator, GPR7 antagonist, EP2 antag)
O=C(CSc1nncs1)NCc1ccc2c(c1)OCO2	none (no result: EP2 modulator)
O=C1c2ccccc2S(=O)(=O)c2cc(C(=O)N3CCC(C(=O)N4CCCCC4)CC3)ccc21	none (no result: EP2 modulator, GPR7 antagonist)
CC1(C)Cc2c(cnn2-c2ccc(F)cc2)C(NC(=O)CCN2CCCC2=O)C1 (centres undefined)	none (no result: EP2 modulator, EP2 antag)
Nc1ccc(Nc2ccncc2[N+](=O)[O-])cc1	OX1R antag-2 63.9
Cc1c(C2(O)CCCCC2)[nH]c2ccc(C(F)(F)F)cc12	CHO parental Ca 57.1, OX1R antag-2 52.5 (no result: EP2 modulator, GPR7 antagonist, EP2 antag)
O=C(Nc1ccccc1C(=O)N1CCCCCC1)c1ccc(F)cc1	none (no result: EP2 modulator, EP2 antag)
O=C(N/N=C/c1ccc(O)cc1O)C(=O)N/N=C/c1ccc(O)cc1O	OX1R antag-2 70 (no result: EP2 modulator, EP2 antag)
CN1CCCC1CCNc1ccc2sc3ccccc3c(=O)c2c1 (centres undefined)	EP2 antag 44.1 (no result: EP2 modulator, GPR7 antagonist)
O=C1c2ccccc2C(=O)C1c1ccnc2ccccc12	OX1R antag-2 69
Cc1cccn2c(=O)c3cc(C(=O)NC4CCCCC4)c(=N)n(CC4CCCO4)c3nc12 (centres undefined)	none (no result: GPR7 antagonist, OX1R antag-1, CHO parental Ca, OX1R antag-2)
CN1CCN(CC(=O)N2c3ccccc3Sc3cc4ccccc4cc32)CC1	EP2 antag 45 (no result: GPR7 antagonist, OX1R antag-1, CHO parental Ca, OX1R antag-2)
COCc1cc(C)nc2sc(C(=O)Nc3cccc(OC)c3)c(N)c12	OX1R antag-2 39 (no result: EP2 modulator, EP2 antag)
Cc1ccsc1-c1nc(CSCC(=O)NCc2ccc3c(c2)OCO3)c(C)o1	OX1R antag-2 39.7 (no result: EP2 antag)
CCCc1nnc(NC(=O)COc2ccc3c(c2)OCO3)s1	none (no result: EP2 modulator, EP2 antag)
Nc1ccc(-c2nnnn2-c2ccc(N)cc2)cc1	CHO parental Ca 28 (no result: EP2 modulator, EP2 antag)
CCCN(CC(=O)Nc1ccccc1C)C(=O)c1ccc(Cl)c(S(=O)(=O)N2CCCC2)c1	none (no result: EP2 modulator, GPR7 antagonist, EP2 antag)
COc1ccc(NC(=O)Nc2ccc(OC)cc2)cc1	none (no result: EP2 antag)
Brc1ccc(OCc2ccccc2)c(CNCC2CCCO2)c1 (centres undefined)	none
Cc1ccccc1CN(C)C(=O)COC(=O)c1ccc2[nH]c(C)c(C)c2c1	OX1R antag-2 53 (no result: EP2 modulator, GPR7 antagonist, EP2 antag)
O=C1Nc2ccc(Br)cc2/C1=C/C(=O)c1ccc2c(c1)OCO2	none
COc1ccc(-c2cc(-c3cc(F)ccc3O)[nH]n2)cc1OC	EP2 antag 66
Cc1ccc([N+](=O)[O-])c(C(=O)N/N=C/c2cccs2)c1	none
CN(C)CCCN=c1c2ccccc2n(C)c2[nH]c(=O)n(C)c(=O)c12	EP2 antag 46 (no result: GPR7 antagonist, OX1R antag-1, CHO parental Ca, OX1R antag-2)
O=C(CSC1=Nc2ccccc2C2CC=NN12)Nc1ccc2c(c1)OCO2 (centres undefined)	none (no result: OX1R antag-1, CHO parental Ca, OX1R antag-2)
CCOC(=O)c1c(NC(=O)CC2SC(N)=NC2=O)sc2c1CCC(C)C2 (centres undefined)	EP2 modulator 68.4!
Nc1c(C(=O)c2ccc(Br)cc2)oc2ccccc12	none
Cc1ccc(SCC(=O)OCC(=O)N(CC(C)C)c2c(N)n(Cc3ccccc3)c(=O)[nH]c2=O)c(C)c1	none (no result: EP2 modulator, GPR7 antagonist, EP2 antag)
O=C(NCc1ccc(F)cc1)c1cc(S(=O)(=O)N2CCCCC2)ccc1N1CCOCC1	none (no result: EP2 modulator, GPR7 antagonist, EP2 antag)
N#Cc1cc(C(=O)c2cc(F)ccc2O)cn(-c2nccs2)c1=O	CHO parental Ca 36.9
Nc1nonc1C(=O)NCCN=Cc1cc(Cc2ccccc2)cc(Br)c1O	EP2 modulator 61, CHO parental Ca 62 (no result: EP2 antag)
Cc1cc(NC(=O)COC(=O)CC2CCCC2)c([N+](=O)[O-])cc1C	none (no result: EP2 modulator, EP2 antag)
Nc1ccc(-c2nc3nc(N)nc(N)c3nc2-c2ccc(N)cc2)cc1	OX1R antag-2 39.7
CCN(CC)c1ccc(C(=O)OCC(=O)Nc2ccccc2-c2ccccc2)cc1	CHO parental Ca 67, OX1R antag-2 49
